# Measurements pooled from the literature.
# pEC50, pIC50: −log10 of the molar value.
# Cell line: MOLM-13
# Observed: cell growth or viability
SMILES,technique,time,quantity,result
COc1cc(F)ccc1-c1cc(Nc2cc(CS(C)(=N)=O)ccn2)ncc1F (stereo not drawn),,24 h,GI50,93.8 nM
COc1cc2nccc(Oc3ccc(NC(=O)C4(C(=O)Nc5ccc(F)cc5)CC4)cc3)c2cc1OC,trypan blue,72 h,pIC50,8.00
COc1cc(Nc2nccc(-c3cnn4nc(OC)ccc34)n2)cc(C(F)(F)F)c1,ATP luminescence,,pIC50,6.82
CCCON(Cc1ccc(C(=O)NO)cc1)C(=O)Nc1ccccc1,ATP luminescence,72 h,pIC50,6.62
NNCCc1ccccc1,resazurin,96 h,pEC50,< 5.70
Cc1cc2c(cc1N1C(=O)c3cccc4c(CCCO)ccc(c34)C1=O)n(C)c(=O)n2C (racemic),resazurin,,GI50,1060 nM
COc1cc(-c2ncn(/C=C\C(=O)OC(C)C)n2)cc(C(F)(F)F)c1,,72 h,pIC50,7.82
CCCCN(Cc1ccc(C(=O)NO)cc1)C(=O)Nc1ccccc1,ATP luminescence,72 h,pIC50,6.66
Nc1nc(Nc2ccc3c(c2)CC[C@@H](N2CCCC2)CC3)nn1-c1cc2c(nn1)-c1ccccc1CCC2,trypan blue,72 h,pIC50,6.78
O=C(O)c1ccc(CN2CCC(CN[C@@H]3C[C@H]3c3ccccc3)CC2)cc1,resazurin,96 h,pEC50,7.40
CC[C@@H](C)[C@H](N)C(=O)N1Cc2ccccc2C1,ATP luminescence,48 h,pIC50,5.73
C#CCN(C)Cc1ccccc1,resazurin,96 h,pEC50,< 5.70
N[C@@H](CC(=O)N1CCN(C(c2ccc(F)cc2)c2ccc(F)cc2)CC1)C(=O)N1Cc2ccccc2C1,ATP luminescence,48 h,pIC50,5.69
N[C@H]1CC[C@H](N[C@@H]2C[C@H]2c2ccccc2)CC1,resazurin,96 h,pEC50,9.68
CC(C)C[C@H](NC(=O)[C@H](Cc1ccccc1)NC(=O)c1cnccn1)B(O)O,ATP luminescence,,pIC50,8.35
